# Data as given in ChEMBL document CHEMBL4823270, “A first-in-class anticancer dual HDAC2/FAK inhibitors bearing hydroxamates/benzamides capped by pyridinyl-1,2,4-triazoles” (Eur J Med Chem, 2021).
# Key:
# [1] = target: Histone deacetylase 2 (Homo sapiens, UniProt Q92769); experiment: Inhibition of human full-length recombinant HDAC2 preincubated for 5 mins followed by HDAC substrate addition and further incubated for 45 mins by fluorescence microplate reader assay
# [2] = test system: HCT-116; experiment: Growth inhibition of human HCT-116 cells at 10 uM incubated for 24 hrs by MTT assay relative to control; type: functional; details: read-out: GI
# In short: (§1)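 Cells seeded at 1 × 10^4 per well, cultured overnight, then exposed to 10 μM compound or DMSO (negative control) for 24 h. After a PBS wash, MTT (2 mg/ml) was added for 4 h at 37°C and formazan dissolved in DMSO. OD read at 570 nm. Growth inhibition = 1 − (OD treated/OD control); at least three independent experiments.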
# [3] = target: T1, Protein deacetylase HDAC6 (Homo sapiens, UniProt Q9UBN7); experiment: Inhibition of human full-length recombinant HDAC6 preincubated for 5 mins followed by HDAC substrate addition and further incubated for 45 mins by fluorescence microplate reader assay
# T1 sequence (Q9UBN7 whole entry): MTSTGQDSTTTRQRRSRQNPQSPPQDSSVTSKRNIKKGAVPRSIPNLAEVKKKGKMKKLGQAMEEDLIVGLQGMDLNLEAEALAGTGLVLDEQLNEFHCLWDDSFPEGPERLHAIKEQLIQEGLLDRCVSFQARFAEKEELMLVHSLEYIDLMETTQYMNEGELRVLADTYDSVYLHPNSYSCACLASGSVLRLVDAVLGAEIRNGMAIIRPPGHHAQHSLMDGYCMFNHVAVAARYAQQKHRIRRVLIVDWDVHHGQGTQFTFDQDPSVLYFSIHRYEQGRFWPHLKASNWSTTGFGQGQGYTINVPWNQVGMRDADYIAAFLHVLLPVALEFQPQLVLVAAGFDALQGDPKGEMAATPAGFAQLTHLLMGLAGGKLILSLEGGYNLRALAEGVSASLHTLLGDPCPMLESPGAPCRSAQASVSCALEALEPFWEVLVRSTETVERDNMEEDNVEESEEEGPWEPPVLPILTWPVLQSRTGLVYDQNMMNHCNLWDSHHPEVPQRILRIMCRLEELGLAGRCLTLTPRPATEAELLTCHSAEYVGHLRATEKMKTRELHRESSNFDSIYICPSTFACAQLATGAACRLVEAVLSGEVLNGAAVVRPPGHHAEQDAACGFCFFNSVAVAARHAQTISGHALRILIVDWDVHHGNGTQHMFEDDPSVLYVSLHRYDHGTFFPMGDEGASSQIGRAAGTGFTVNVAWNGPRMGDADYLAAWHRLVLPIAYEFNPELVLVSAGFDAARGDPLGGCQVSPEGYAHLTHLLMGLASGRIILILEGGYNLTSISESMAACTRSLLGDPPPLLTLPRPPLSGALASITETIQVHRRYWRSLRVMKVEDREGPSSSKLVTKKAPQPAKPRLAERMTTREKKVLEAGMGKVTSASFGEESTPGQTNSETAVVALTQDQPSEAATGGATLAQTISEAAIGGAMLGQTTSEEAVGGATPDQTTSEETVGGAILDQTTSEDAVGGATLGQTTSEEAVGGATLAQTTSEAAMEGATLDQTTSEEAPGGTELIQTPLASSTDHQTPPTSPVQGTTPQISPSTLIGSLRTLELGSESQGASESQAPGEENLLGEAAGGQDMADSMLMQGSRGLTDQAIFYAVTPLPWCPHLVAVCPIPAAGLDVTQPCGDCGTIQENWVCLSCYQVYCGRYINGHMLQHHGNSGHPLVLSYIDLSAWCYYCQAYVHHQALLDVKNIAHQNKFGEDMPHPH
# [4] = test system: CAKI-1; experiment: Growth inhibition of human CAKI-1 cells at 10 uM incubated for 24 hrs by MTT assay relative to control; type: functional; details: read-out: GI; in short: as §1
# [5] = target: T2, Histone deacetylase 8 (Homo sapiens, UniProt Q9BY41); experiment: Inhibition of human full-length recombinant C-terminal His-tagged HDAC8 expressed in baculovirus infected Sf9 insect cells preincubated for 5 mins followed by HDAC substrate addition and further incubated for 45 mins by fluorescence microplate reader assay
# T2 sequence (Q9BY41 whole entry): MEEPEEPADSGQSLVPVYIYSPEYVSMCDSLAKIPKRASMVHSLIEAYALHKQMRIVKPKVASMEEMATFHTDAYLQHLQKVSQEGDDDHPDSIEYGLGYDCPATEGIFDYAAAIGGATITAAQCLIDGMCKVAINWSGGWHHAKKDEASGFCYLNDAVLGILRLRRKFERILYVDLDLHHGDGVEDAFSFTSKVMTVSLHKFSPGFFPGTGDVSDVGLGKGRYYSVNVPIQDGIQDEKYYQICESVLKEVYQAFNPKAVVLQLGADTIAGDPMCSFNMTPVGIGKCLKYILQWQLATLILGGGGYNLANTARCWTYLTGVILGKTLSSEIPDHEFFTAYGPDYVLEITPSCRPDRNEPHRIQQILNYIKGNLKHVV
# [6] = target: Focal adhesion kinase 1 (Homo sapiens, UniProt Q05397); experiment: Inhibition of FAK (unknown origin) by FRET-based Z'-Lyte assay
# In short: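 Recombinant FAK kinase activity measured with the FRET-based Z'-LYTE format; the same platform was used for a kinase panel (FAK, FLT, FRK, IGF-1R, BTK). IC50 values determined.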
# [7] = test system: HT-29; experiment: Growth inhibition of human HT-29 cells at 10 uM incubated for 24 hrs by MTT assay relative to control; type: functional; details: read-out: GI; in short: as §1
# [8] = test system: CAKI-1; experiment: Antiproliferative activity against human CAKI-1 cells assessed as cell growth inhibition incubated for 24 hrs by MTT assay; type: functional, cell-based; details: CAKI-1, 24 h
# [9] = test system: K562; experiment: Growth inhibition of human K562 cells at 10 uM incubated for 24 hrs by MTT assay relative to control; type: functional; details: read-out: GI; in short: as §1
# [10] = target: Histone deacetylase 3 (Homo sapiens, UniProt O15379); experiment: Inhibition of human full-length recombinant HDAC3 preincubated for 5 mins followed by HDAC substrate addition and further incubated for 45 mins by fluorescence microplate reader assay
# [11] = test system: KG-1; experiment: Growth inhibition of human KG-1 cells at 10 uM incubated for 24 hrs by MTT assay relative to control; type: functional; details: KG-1, 24 h; in short: as §1
# [12] = target: Histone deacetylase 1 (Homo sapiens, UniProt Q13547); experiment: Inhibition of human full-length recombinant HDAC1 preincubated for 5 mins followed by HDAC substrate addition and further incubated for 45 mins by fluorescence microplate reader assay
# [13] = test system: A498; experiment: Growth inhibition of human A498 cells at 10 uM incubated for 24 hrs by MTT assay relative to control; type: functional; details: read-out: GI; in short: as §1
# [14] = test system: A498; experiment: Antiproliferative activity against human A498 cells assessed as cell growth inhibition incubated for 24 hrs by MTT assay; type: functional, cell-based; details: A498, 24 h
# Histone deacetylase 2, sequence (Q92769 whole entry): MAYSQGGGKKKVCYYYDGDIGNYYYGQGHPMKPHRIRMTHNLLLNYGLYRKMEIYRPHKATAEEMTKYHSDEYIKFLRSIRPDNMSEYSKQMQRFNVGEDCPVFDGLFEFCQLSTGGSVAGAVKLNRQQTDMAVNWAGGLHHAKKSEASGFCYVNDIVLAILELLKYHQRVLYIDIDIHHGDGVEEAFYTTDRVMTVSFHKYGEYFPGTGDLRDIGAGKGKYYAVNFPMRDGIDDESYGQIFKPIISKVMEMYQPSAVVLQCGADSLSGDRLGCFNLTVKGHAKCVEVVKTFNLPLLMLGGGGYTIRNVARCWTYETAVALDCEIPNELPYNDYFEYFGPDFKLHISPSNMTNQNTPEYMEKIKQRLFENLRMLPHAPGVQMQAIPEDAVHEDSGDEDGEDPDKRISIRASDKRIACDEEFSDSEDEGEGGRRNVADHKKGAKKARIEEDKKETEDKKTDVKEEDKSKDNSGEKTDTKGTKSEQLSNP
# Histone deacetylase 3, sequence (O15379 whole entry): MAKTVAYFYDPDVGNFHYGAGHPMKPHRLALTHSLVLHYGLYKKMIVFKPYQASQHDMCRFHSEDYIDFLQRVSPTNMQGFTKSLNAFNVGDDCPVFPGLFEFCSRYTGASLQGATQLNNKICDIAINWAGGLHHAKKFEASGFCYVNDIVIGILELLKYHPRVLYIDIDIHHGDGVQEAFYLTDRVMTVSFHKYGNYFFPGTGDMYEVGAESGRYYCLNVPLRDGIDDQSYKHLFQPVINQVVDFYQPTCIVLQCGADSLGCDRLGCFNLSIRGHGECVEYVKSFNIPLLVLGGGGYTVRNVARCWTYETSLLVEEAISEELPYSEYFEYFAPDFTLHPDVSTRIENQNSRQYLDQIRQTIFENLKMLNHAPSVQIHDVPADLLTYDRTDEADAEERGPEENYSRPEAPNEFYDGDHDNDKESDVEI
# Histone deacetylase 1, sequence (Q13547 whole entry): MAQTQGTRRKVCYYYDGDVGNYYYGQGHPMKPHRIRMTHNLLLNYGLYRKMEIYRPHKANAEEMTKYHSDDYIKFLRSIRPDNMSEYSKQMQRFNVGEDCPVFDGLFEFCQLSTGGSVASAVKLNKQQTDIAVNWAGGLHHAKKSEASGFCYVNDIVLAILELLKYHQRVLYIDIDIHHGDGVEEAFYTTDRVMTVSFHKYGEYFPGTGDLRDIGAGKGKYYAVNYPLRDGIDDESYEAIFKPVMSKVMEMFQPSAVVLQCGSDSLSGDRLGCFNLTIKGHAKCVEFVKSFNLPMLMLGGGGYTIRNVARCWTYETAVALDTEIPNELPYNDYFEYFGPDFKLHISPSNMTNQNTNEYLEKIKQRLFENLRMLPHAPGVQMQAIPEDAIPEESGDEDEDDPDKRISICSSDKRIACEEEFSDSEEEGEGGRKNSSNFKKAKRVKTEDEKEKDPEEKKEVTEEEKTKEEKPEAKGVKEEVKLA
# Focal adhesion kinase 1, sequence (Q05397 whole entry): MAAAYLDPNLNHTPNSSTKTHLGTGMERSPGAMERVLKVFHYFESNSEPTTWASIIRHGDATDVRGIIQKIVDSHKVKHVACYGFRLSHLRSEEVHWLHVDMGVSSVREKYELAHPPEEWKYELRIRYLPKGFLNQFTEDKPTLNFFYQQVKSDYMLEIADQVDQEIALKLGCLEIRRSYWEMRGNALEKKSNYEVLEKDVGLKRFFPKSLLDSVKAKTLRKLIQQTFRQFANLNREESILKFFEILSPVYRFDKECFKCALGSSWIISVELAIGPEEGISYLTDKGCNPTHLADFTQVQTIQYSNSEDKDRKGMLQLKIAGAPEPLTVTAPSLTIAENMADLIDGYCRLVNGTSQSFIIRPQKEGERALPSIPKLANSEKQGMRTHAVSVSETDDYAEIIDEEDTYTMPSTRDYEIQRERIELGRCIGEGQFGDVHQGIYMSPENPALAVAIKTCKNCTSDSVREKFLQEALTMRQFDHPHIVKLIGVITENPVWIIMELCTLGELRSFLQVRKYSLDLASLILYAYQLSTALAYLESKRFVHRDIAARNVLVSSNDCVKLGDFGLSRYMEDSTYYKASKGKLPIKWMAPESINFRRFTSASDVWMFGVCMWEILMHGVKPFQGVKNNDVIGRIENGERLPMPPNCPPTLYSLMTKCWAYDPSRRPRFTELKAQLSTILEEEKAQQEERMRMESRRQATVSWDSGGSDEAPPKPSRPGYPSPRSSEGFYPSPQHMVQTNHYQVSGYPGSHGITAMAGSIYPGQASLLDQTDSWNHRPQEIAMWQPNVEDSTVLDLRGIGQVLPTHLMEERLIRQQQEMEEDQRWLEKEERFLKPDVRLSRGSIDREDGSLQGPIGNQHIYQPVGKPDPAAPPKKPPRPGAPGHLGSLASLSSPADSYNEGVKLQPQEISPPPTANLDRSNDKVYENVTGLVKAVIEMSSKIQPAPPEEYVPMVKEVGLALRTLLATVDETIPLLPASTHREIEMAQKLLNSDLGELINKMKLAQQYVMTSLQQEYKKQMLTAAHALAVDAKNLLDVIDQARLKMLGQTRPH
SMILES,IC50 [1] [µM],inhibition of growth at 10 µM [2] [%],IC50 [3] [µM],inhibition of growth at 10 µM [4] [%],IC50 [5] [µM],IC50 [6] [µM],inhibition of growth at 10 µM [7] [%],IC50 [8] [µM],inhibition of growth at 10 µM [9] [%],IC50 [10] [µM],inhibition in vitro at 10 µM [11] [%],IC50 [12] [µM],inhibition of growth at 10 µM [13] [%],IC50 [14] [µM]
CCn1c(SCCCCCC(=O)Nc2ccccc2N)nnc1-c1ccncc1,27.1,6.35,> 300,8.91,198,0.141,18.6,98.3,10.4,> 300,3.64,> 300,22.3,77.6
Cn1c(SCCCCCC(=O)O)nnc1-c1ccncc1,7.36,20.1,78.4,34.7,12,0.0503,34.2,16.5,18.2,84.6,55.9,8.93,45.3,12.3
O=C(CCCCCSc1nnc(-c2ccncc2)n1-c1ccccc1)NO,32.4,3.56,246,,> 300,0.425,1.09,92.4,8.34,> 300,11.2,> 300,4.36,174
O=C(NO)c1ccc(CSc2nnc(-c3ccncc3)n2-c2ccccc2)cc1,9.76,29.3,6.93,61.9,12.8,0.0224,42.7,7.13,39.1,18,50.9,15,56.9,8.76
C=CCn1c(SCc2ccc(C(=O)NO)cc2)nnc1-c1ccncc1,11.2,44.1,9.86,50.2,28.4,0.0461,25.3,9.56,36.1,20.7,62,19.6,44.9,13.2
Cn1c(SCc2ccc(C(=O)Nc3ccccc3N)cc2)nnc1-c1ccncc1,13,18,11,75.2,7.85,0.0531,47.9,6.97,54.1,71.1,24.1,7.64,55.6,9.34
Cn1c(SCCCCCC(=O)Nc2ccccc2N)nnc1-c1ccncc1,14.4,54.4,14.2,50.8,7.28,0.0571,71.4,9.87,44.9,84.1,63.1,40.2,45.3,13.4
Cn1c(SCc2ccc(C(=O)NO)cc2)nnc1-c1ccncc1,4.35,,14.4,48.2,29.8,0.0643,54,11,16,56.4,72.1,14.2,31.8,20.9
CNC(=O)c1ccccc1Nc1nc(Nc2ccc(N3CCOCC3)cc2OC)ncc1Cl,,,,,,,,1.05,,,,,,0.81
CCn1c(SCCCCCC(=O)O)nnc1-c1ccncc1,26.4,2.15,> 300,1.06,> 300,0.0762,9.34,,1.58,156,7.34,184,4.13,125
CCCC(CCC)C(=O)O [VALPROIC ACID],,,215,,,,,2830,,,,84.2,,2140
